Test results reported in PubChem BioAssay AID2465 (Broad Institute, 2010).
Screen size: about 24,000 compounds; fewer than 10 were called active. No stated cut-off is given here; in the data, active means caspase activation above about 5.9%; inconclusive means no clear call, values can overlap the other calls; inactive means below about 2.2%. The list is a sample of the results.

test: A1 inhibitors via caspase activation, primary screen, cell-based, luminescence, HTS, two replicates (AID 2465); details: MEF A1-2A-BIM cells, caspase-Glo luminescence, 3 h; hits give high values; percent of clofoctol response, DMSO zero; concentration not given here
Outline: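 Evaluation: Caspase-3/7 activity from luminescence increase | Assay system: A1-2A-BIM mouse embryonic fibroblasts | Quantity: 2500 MEF cells/well | Medium: RPMI-1640 plus 10% FBS | Detection: Caspase-Glo 3/7 luminescence, 1 h at room temperature | Dosing: 50 nL compound per well, pinned | Timing: Cells settled overnight, compound exposure 3 h at 37 °C, 5% CO2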

Caspase activation, inactive:
COC(=O)CCCCCCC(=O)N/N=C/c1cccs1 0.382%
C[C@H](CO)N1C[C@H](C)[C@H](CN(C)C(=O)Nc2cccc3ccccc23)OCCCC[C@H](C)Oc2ccc(NC(=O)Nc3ccc4c(c3)OCO4)cc2C1=O 0.835%
Cc1noc(C)c1S(=O)(=O)Nc1ccc2c(c1)C(=O)N([C@@H](C)CO)C[C@H](C)[C@H](CN(C)CC1CCCCC1)OCCCC[C@H](C)O2 -0.748%
C[C@@H]1CN([C@@H](C)CO)C(=O)c2cc(NS(=O)(=O)c3cccs3)ccc2O[C@@H](C)CCCCO[C@@H]1CN(C)C(=O)NC1CCCCC1 -0.476%
Cc1ccc(S(=O)(=O)N(C)C[C@H]2Oc3c(NC(=O)c4ccc(-c5nccs5)cc4)cccc3C(=O)N([C@H](C)CO)C[C@H]2C)cc1 -0.882%
Cc1ccc(S(=O)(=O)N(C)C[C@H]2OCCCC[C@@H](C)Oc3ccc(NC(=O)NC4CCCCC4)cc3C(=O)N([C@H](C)CO)C[C@@H]2C)cc1 -0.124%
C[C@@H]1CN([C@H](C)CO)C(=O)c2cc(NC(=O)Nc3ccc(F)cc3)ccc2O[C@@H]1CN(C)Cc1ccc(Cl)c(Cl)c1 0.0143%
C[C@H]1CN([C@@H](C)CO)C(=O)c2cccc(NS(=O)(=O)c3cccs3)c2O[C@H]1CN(C)Cc1ccc(C(=O)Nc2ccccc2N)cc1 -0.485%
C[C@@H]1CN([C@H](C)CO)C(=O)Cc2cc(NC(=O)Nc3ccc4c(c3)OCO4)ccc2O[C@@H]1CN(C)Cc1ccc(C(=O)Nc2ccccc2N)cc1 -1.67%
O=C(CCCCCC(=O)N/N=C/c1ccc[nH]1)NO -0.622%
C[C@@H]1CCCCO[C@@H](CN(C)Cc2ccc3c(c2)OCO3)[C@@H](C)CN([C@@H](C)CO)C(=O)c2cc(NC(=O)C3CCCCC3)ccc2O1 1.06%
Cc1noc(C)c1NC(=O)N(C)C[C@@H]1OCCCC[C@H](C)Oc2ccc(NC(=O)NC3CCCCC3)cc2C(=O)N([C@H](C)CO)C[C@H]1C -1.23%
Cc1noc(C)c1S(=O)(=O)N(C)C[C@H]1OCCCC[C@@H](C)Oc2ccc(NC(=O)c3ccccc3)cc2C(=O)N([C@@H](C)CO)C[C@H]1C 0.679%
C[C@@H]1CCCCO[C@@H](CN(C)Cc2ccncc2)[C@H](C)CN([C@H](C)CO)C(=O)c2cc(NC(=O)NC3CCCCC3)ccc2O1 0.887%
C[C@@H]1CCCCO[C@@H](CN(C)C(=O)C2CCCCC2)[C@H](C)CN([C@H](C)CO)C(=O)c2cc(NC(=O)c3ccccc3)ccc2O1 -0.0371%
CNC[C@@H]1Oc2ccc(NC(=O)C3CCCCC3)cc2CC(=O)N([C@@H](C)CO)C[C@H]1C -2%
Cc1noc(C)c1NC(=O)Nc1ccc2c(c1)CC(=O)N([C@@H](C)CO)C[C@H](C)[C@H](CN(C)S(=O)(=O)c1c(C)noc1C)O2 -0.264%
C[C@@H]1CN([C@H](C)CO)C(=O)Cc2cc(NC(=O)C3CCCCC3)ccc2O[C@H]1CN(C)S(=O)(=O)c1ccc(Cl)cc1 -0.597%
Cc1noc(C)c1NC(=O)N(C)C[C@H]1OCCCC[C@H](C)Oc2ccc(NC(=O)Cc3ccccc3)cc2C(=O)N([C@H](C)CO)C[C@@H]1C -0.000815%
Cc1noc(C)c1S(=O)(=O)N(C)C[C@@H]1OCCCC[C@H](C)Oc2ccc(NC(=O)NC3CCCCC3)cc2C(=O)N([C@@H](C)CO)C[C@H]1C 2.87%
COc1cc(O)cc(OC)c1/C=N/NC(=O)c1ccccc1O -0.325%
C[C@@H]1CCCCO[C@@H](CN(C)C(=O)Nc2cccc3ccccc23)[C@H](C)CN([C@@H](C)CO)C(=O)c2cc(NS(=O)(=O)c3ccccc3)ccc2O1 0.255%
COc1ccc(S(=O)(=O)Nc2ccc3c(c2)C(=O)N([C@@H](C)CO)C[C@H](C)[C@@H](CN(C)C(=O)Nc2ccc4c(c2)OCO4)OCCCC[C@@H](C)O3)cc1 0.557%
C[C@H]1CCCCO[C@@H](CN(C)Cc2ccc3c(c2)OCO3)[C@@H](C)CN([C@@H](C)CO)C(=O)c2cc(NC(=O)c3ccccc3)ccc2O1 -0.254%
C[C@@H]1CN([C@@H](C)CO)C(=O)c2cc(NC(=O)Nc3ccccc3)ccc2O[C@H]1CN(C)S(=O)(=O)c1ccccc1 -0.0866%
C[C@@H]1CCCCO[C@H](CN(C)C(=O)Nc2cccc3ccccc23)[C@H](C)CN([C@@H](C)CO)C(=O)c2cc(NC(=O)CCCN(C)C)ccc2O1 -0.756%
COc1ccc(CN(C)C[C@@H]2OCCCC[C@H](C)Oc3ccc(NS(=O)(=O)c4ccc(F)cc4)cc3C(=O)N([C@@H](C)CO)C[C@@H]2C)cc1 0.494%
O=C(NO)c1cccc(C(=O)N/N=C/c2c[nH]c3ccccc23)c1 -1.04%
C[C@@H]1CN([C@@H](C)CO)C(=O)CCCn2nncc2CO[C@@H]1CN(C)S(=O)(=O)c1ccc(-c2ccccc2)cc1 -0.179%
Cc1ccc(S(=O)(=O)Nc2ccc3c(c2)C(=O)N([C@H](C)CO)C[C@H](C)[C@H](CN(C)C(=O)Nc2ccc4c(c2)OCO4)OCCCC[C@@H](C)O3)cc1 -0.5%
C[C@@H]1CCCCO[C@@H](CN(C)Cc2ccccc2)[C@H](C)CN([C@H](C)CO)C(=O)c2cc(NC(=O)Nc3cccc4ccccc34)ccc2O1 1.29%
C[C@@H]1CCCCO[C@@H](CN(C)CC2CCCCC2)[C@H](C)CN([C@H](C)CO)C(=O)c2cc(NC(=O)C3CCCCC3)ccc2O1 0.00789%
CC(C)NC(=O)Nc1ccc2c(c1)C(=O)N([C@H](C)CO)C[C@H](C)[C@@H](CN(C)Cc1ccc3c(c1)OCO3)OCCCC[C@H](C)O2 -0.756%
CNC[C@H]1OCCCC[C@@H](C)Oc2ccc(NS(C)(=O)=O)cc2C(=O)N([C@@H](C)CO)C[C@H]1C -0.624%
COc1ccc(S(=O)(=O)Nc2ccc3c(c2)C(=O)N([C@H](C)CO)C[C@@H](C)[C@H](CN(C)C(=O)c2ccncc2)OCCCC[C@@H](C)O3)cc1 0.262%
C[C@H]1CN([C@@H](C)CO)C(=O)CCCn2cc(nn2)CO[C@@H]1CN(C)S(=O)(=O)c1ccccc1C#N 0.483%
C[C@H]1CN([C@@H](C)CO)C(=O)Cc2cc(NC(=O)CCCCCC(=O)Nc3ccccc3N)ccc2O[C@@H]1CN(C)Cc1ccncc1 -0.722%
CC(C)NC(=O)Nc1ccc2c(c1)C(=O)N([C@@H](C)CO)C[C@@H](C)[C@H](CN(C)Cc1ccc(Cl)c(Cl)c1)OCCCC[C@H](C)O2 -1.26%
COc1ccc(NC(=O)N(C)C[C@H]2OCCCC[C@H](C)Oc3ccc(NC(=O)NC4CCCCC4)cc3C(=O)N([C@@H](C)CO)C[C@@H]2C)cc1 -0.198%
C[C@@H]1CN([C@H](C)CO)C(=O)c2cc(NC(=O)Cn3cnnn3)ccc2O[C@@H]1CN(C)C(=O)Nc1ccc2c(c1)OCO2 -0.00909%
C[C@H](CO)N1C[C@H](C)[C@@H](CN(C)CC2CC2)OCCCC[C@H](C)Oc2ccc(NC(=O)Cc3ccccc3)cc2C1=O 0.105%
CCCN(C)C[C@@H]1OCCCC[C@@H](C)Oc2ccc(NC(=O)Nc3ccc(C(F)(F)F)cc3)cc2C(=O)N([C@H](C)CO)C[C@H]1C 1.62%
C[C@H](CO)N1C[C@H](C)[C@@H](CN(C)Cc2ccncc2)Oc2ccc(NS(=O)(=O)c3ccc(Cl)cc3)cc2CC1=O -1.19%
